Experiments:
[1] = Cytotoxicity against human HepG2.2.15 cells assessed as decrease in cell viability after 8 days by CCK-8 assay; assay type: toxicity, cell-based, HepG2 2.2.15
Procedure, shortened: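 HepG2.2.15 cells (HBV-transgenic human hepatoma) cultured in triplicate for 8 days with five doses of compound; untreated cells as controls. CCK-8 reagent added 0.5 h before end of culture, absorbance read at 450 nm, percent cell death calculated; CC50 is the concentration killing 50% of cells.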

Hepatitis B virus [2] = experiment: Antiviral activity against Hepatitis B virus infected in human HepG2.2.15 cells assessed as inhibition of HBeAg secretion by ELISA; assay type: functional, cell-based
Procedure, shortened: (§1)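 Supernatant from HepG2.2.15 cultures aspirated and HBeAg or HBsAg measured with a diagnostic ELISA kit, absorbance read on a plate reader. Inhibition (%) = (A normal cell group − A experimental group)/[…] × 100; IC50 is the concentration giving 50% inhibition of antigen secretion. Lamivudine positive control.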

Hepatitis B virus [3] = experiment: Antiviral activity against Hepatitis B virus infected in human HepG2.2.15 cells assessed as inhibition of HBsAg secretion by ELISA; assay type: functional, cell-based; procedure, shortened: as §1
[4] = Selectivity index, ratio of CC50 for human HepG2.2.15 cells to IC50 for Hepatitis B virus infected in human HepG2.2.15 cells assessed as inhibition of HBeAg secretion; assay type: functional
Procedure, shortened: (§2)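 SI = CC50 (CCK-8, HepG2.2.15, 8 days) divided by IC50 for inhibition of HBeAg or HBsAg secretion measured by ELISA in HepG2.2.15 supernatants.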

[5] = Selectivity index, ratio of CC50 for human HepG2.2.15 cells to IC50 for Hepatitis B virus infected in human HepG2.2.15 cells assessed as inhibition of HBsAg secretion; assay type: functional; procedure, shortened: as §2
Hepatitis B virus [6] = experiment: Antiviral activity against Hepatitis B virus; assay type: functional
[7] = Cytotoxicity against human HepG2.2.15 cells assessed as decrease in cell viability after 8 days by CCK-8 assay
Hepatitis B virus [8] = experiment: Antiviral activity against Hepatitis B virus infected in human HepG2.2.15 cells assessed as inhibition of viral DNA replication after 8 days by real-time fluorescent PCR method; assay type: functional, cell-based; conditions: HepG2.2.15, 192 h
Procedure, shortened: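 HepG2.2.15 cells exposed to compounds […] for 8 days; 100 µL culture supernatant added to extraction buffer, boiled 10 min, centrifuged 10 min, and aliquots assayed for extracellular HBV DNA by fluorescent-probe real-time quantitative PCR kit. Lamivudine positive control.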

Hepatitis B virus [9] = experiment: Antiviral activity against Hepatitis B virus infected in human HepAD38 cells assessed as inhibition of viral DNA replication; assay type: functional, cell-based
[10] = Cytotoxicity against human HepAD38 cells; assay type: toxicity, cell-based

SMILES	CC50 at 192 h [1]	IC50 (Hepatitis B virus [2])	IC50 (Hepatitis B virus [3])	Ratio CC50/IC50 [4]	Ratio CC50/IC50 [5]	IC50 (Hepatitis B virus [6])	IC50 at 8 days [7]	IC50 (Hepatitis B virus [8])	IC50 (Hepatitis B virus [9])	IC50 [10]
CCOC(=O)c1cn(-c2cccc(OC)c2)nc1CC(C)C	70.5 µM	70.6 µM	63.3 µM	1	1.11	–	–	–	–	–
CCOC(=O)c1cn(-c2nccs2)nc1CC(C)C	> 100 µM	> 100 µM	> 100 µM	–	–	–	–	–	–	–
CC(C)Cc1nn(-c2cccc(F)c2)cc1C(=O)NCC1CCN(C(=O)OC(C)(C)C)CC1	> 100 µM	> 100 µM	> 100 µM	–	–	–	–	–	–	–
CCOC(=O)c1cn(-c2ccccc2F)nc1CC(C)C	> 100 µM	82.3 µM	94.8 µM	>1.21	>1.05	–	–	–	–	–
CCOC(=O)c1cn(-c2ccc(C(=O)O)cc2)nc1CC(C)C	> 100 µM	> 100 µM	> 100 µM	–	–	–	–	–	–	–
CC(C)Cc1nn(-c2cccc(F)c2)cc1C(=O)NNc1ccc(F)cc1	45.4 µM	34 µM	51.9 µM	1.34	–	–	–	–	–	–
COc1ccc(CONC(=O)c2cn(-c3cccc(F)c3)nc2CC(C)C)cc1	67.9 µM	44.8 µM	57.6 µM	1.52	1.18	–	–	–	–	–
CC(C)Cc1nn(-c2nccs2)cc1C(=O)NCc1ccc(O)cc1	> 100 µM	86.2 µM	> 100 µM	>1.16	–	–	–	–	–	–
Nc1ccn([C@@H]2CS[C@H](CO)O2)c(=O)n1 [LAMIVUDINE]	> 100 µM	> 100 µM	> 100 µM	–	–	–	–	–	–	–
CCOC(=O)c1cn(-c2cccc([N+](=O)[O-])c2)nc1CC(C)C	59.3 µM	59.4 µM	63.3 µM	–	0.94	–	–	–	–	–
CCOC(=O)c1cn(-c2ccc(OC)cc2)nc1CC(C)C	77.1 µM	71.6 µM	68.5 µM	1.08	1.12	–	–	–	–	–
COc1ccc(CNC(=O)c2cn(-c3nccs3)nc2CC(C)C)cc1	> 100 µM	95.7 µM	> 100 µM	>1.05	–	–	–	–	–	–
CC(C)Cc1nn(-c2nccs2)cc1C(=O)NCc1ccc(N)cc1	> 100 µM	> 100 µM	> 100 µM	–	–	–	–	–	–	–
CCOC(=O)c1nc(-c2cccc(F)c2)sc1CC(C)C	–	–	–	–	–	< 0.05 µM	–	–	–	–
CCOC(=O)c1cn(-c2ccc(F)cc2)nc1CC(C)C	> 100 µM	> 100 µM	> 100 µM	–	–	–	–	–	–	–
CC(C)Cc1nn(-c2nccs2)cc1C(=O)NCc1ccc(C(F)(F)F)cc1	> 100 µM	> 100 µM	> 100 µM	–	–	–	–	–	–	–

SMILES	CC50 at 192 h [1]	IC50 (Hepatitis B virus [2])	IC50 (Hepatitis B virus [3])	Ratio CC50/IC50 [4]	Ratio CC50/IC50 [5]	IC50 (Hepatitis B virus [6])	IC50 at 8 days [7]	IC50 (Hepatitis B virus [8])	IC50 (Hepatitis B virus [9])	IC50 [10]
CC(C)Cc1nn(-c2cccc(F)c2)cc1C(=O)NCc1ccccc1	85.9 µM	38.5 µM	38.6 µM	2.23	2.23	–	–	–	–	–
CC(C)Cc1sc(-c2nccs2)nc1C(=O)NCc1ccc(F)cc1	51.5 µM	31.6 µM	34.7 µM	1.63	1.48	–	50.4 µM	1.33 µM	–	–
CC(C)Cc1nn(-c2nccs2)cc1C(=O)NCc1ccc(F)cc1	> 100 µM	31.4 µM	44.5 µM	>3.18	>2.25	–	–	–	–	–
CC(C)Cc1nn(-c2nccs2)cc1C(=O)Nc1ccc(F)cc1	83.7 µM	2.22 µM	24.3 µM	37.69	3.44	–	–	–	–	–
CC(C)Cc1nn(-c2cccc(F)c2)cc1C(=O)NCc1ccc(F)cc1	> 100 µM	> 100 µM	> 100 µM	–	–	–	–	–	–	–
CCOC(=O)c1cn(-c2cccc(C(=O)O)c2)nc1CC(C)C	7.1 µM	47.9 µM	41.9 µM	0.15	0.17	–	–	–	–	–
CC(C)Cc1nn(-c2cccc(F)c2)cc1C(=O)NCc1ccncc1	> 100 µM	71.2 µM	> 100 µM	>1.41	–	–	–	–	–	–
CCOC(=O)c1cn(-c2ccccc2[N+](=O)[O-])nc1CC(C)C	4.85 µM	< 6.25 µM	49.3 µM	>0.78	0.1	–	–	–	–	–
CCOC(=O)c1nc(-c2cncs2)sc1CC(C)C	–	–	–	–	–	–	–	1.1 µM	–	–
CC(C)Cc1nn(-c2cccc(F)c2)cc1C(=O)Nc1ccc(F)cc1	36.2 µM	24.7 µM	25.9 µM	1.47	1.4	–	–	–	–	–
CC(C)Cc1nn(-c2nccs2)cc1C(=O)NCc1cccc(F)c1	> 100 µM	17.2 µM	58.8 µM	>5.8	>1.7	–	–	–	–	–
CCOC(=O)c1cn(-c2ccc([N+](=O)[O-])cc2)nc1CC(C)C	> 100 µM	> 100 µM	> 100 µM	–	–	–	–	–	–	–
CC(C)Cc1nn(-c2nccs2)cc1C(=O)NCc1ccc(F)cc1F	83.6 µM	8.84 µM	41.8 µM	9.46	2	–	–	–	–	–
COc1ccccc1/C(Br)=C(/NC(=O)c1ccc([N+](=O)[O-])cc1)C(=O)N1CCCCC1	–	–	–	–	–	–	–	–	0.13 µM	> 51 µM
CC(C)Cc1nn(-c2nccs2)cc1C(=O)NCc1ccccc1F	> 100 µM	26 µM	50.1 µM	>3.85	>2	–	–	–	–	–
COC(=O)c1nc(-c2cnc([C@@H](NC(=O)c3cccs3)C(C)C)s2)oc1C	–	–	–	–	–	–	–	76.4 µM	–	–
